# Assay results pooled from the literature.
# Each line is one published result; the experiments were not run side by side.
# Target: Cyclin-dependent kinase 16 (CDK16, Homo sapiens, UniProt Q00536)
Compound,test,conditions,remaining binding
C[C@@H]1CN(c2ccc3ncc(-c4ccc5[nH]nc(C6CC6)c5c4)n3n2)C[C@H](C)O1,"binding, competition with immobilised ligand",0.5 µM,100%
O=C(NCCCN1CCOCC1)c1ccc(Nc2ncc(Cl)c(-c3ccc(Cl)s3)n2)cc1,"binding, competition with immobilised ligand",1 µM,23%
CN(C)c1nccc(-c2cnn3ncccc23)n1,binding,1 µM,100%
CNC(=O)[C@@H]1CC[C@@H](n2c(-c3ccc4cnccc4c3)nc3ccc(C(=O)NCc4cccc(C(N)=O)c4)cc32)C1,"binding, competition with immobilised ligand",1 µM,100%
c1ccc(N2CCN(Cc3nc4ccccc4[nH]3)CC2)nc1,"binding, competition with immobilised ligand",1 µM,100%
C=CC(=O)N1CCC(C(=O)NCC(=O)N2CCN(c3nc(-c4cnc(N)nc4C(F)F)nc(N4CCOCC4)n3)CC2)CC1,"binding, competition with immobilised ligand",1 µM,100%
O=C(NCC1CCOCC1)c1n[nH]cc1NC(=O)c1c(F)cccc1F,"binding, competition with immobilised ligand",1 µM,57%
O=C(c1ccc(Nc2nccc(-c3cc4ccccc4s3)n2)cc1)N1CCC(N2CCCC2)CC1,"binding, competition with immobilised ligand",1 µM,58%
CC(C)(C)c1ccc(-c2nc(CBr)nn2-c2cccc(O)c2)cc1,"cell-free assay, competition with immobilised ligand",10 µM,69%
F[C@@H]1CCN(c2nccc(-c3cnn4ncccc34)n2)C1,binding,1 µM,100%
COc1ncc2cc3ccccc3nc2c1C#N,"cell-free assay, competition with immobilised ligand",5 µM,97%
CNCc1ccccc1-c1csc([C@H](C)Nc2nc(C)nc3cc(OC)c(OC)cc23)c1,"cell-free assay, competition with immobilised ligand",1 µM,83%
N[C@H]1CCN(c2nccc(-c3cnn4ncccc34)n2)C1,binding,1 µM,100%
CSc1cccnc1N1CCN(Cc2nc3ccccc3[nH]2)CC1,"cell-free assay, competition with immobilised ligand",1 µM,81%
N#Cc1ccccc1CSc1nnc2c(n1)[nH]c1ccccc12,"binding, competition with immobilised ligand",10 µM,100%
C[C@H]1CCN(c2nccc(-c3cnn4ncccc34)n2)C1,binding,1 µM,95%
C[C@@]1(Cc2ccc(C#N)cc2)C(=O)N(c2cc(Cl)cc(Cl)c2)c2ncc(C(=O)NC3(c4nc(C5CCC5)no4)CC3)n21,"cell-free assay, competition with immobilised ligand",1 µM,97%
Cc1cnc(Nc2ccc(C(=O)N3CCC(N4CCCC4)CC3)cc2)nc1-c1cc2ccccc2s1,"binding, competition with immobilised ligand",1 µM,3.9%
Cc1cnn2ncc(-c3ccnc(N(C)C)n3)c2c1,binding,1 µM,100%
CS(=O)(=O)NCC[C@H](NC(=O)c1cncc2c1cnn2-c1ccc(F)cc1)c1ccnc(S(C)(=O)=O)c1,"cell-free assay, competition with immobilised ligand",1 µM,100%
CCN1CCN(Cc2ccc(C(=O)Nc3ccc(C)c(Oc4ccc5c(c4)CC(=O)N5)c3)cc2C(F)(F)F)CC1,"binding, competition with immobilised ligand",1 µM,100%
CN(C)c1nccc(-c2cnc3ncccn23)n1,binding,1 µM,73%
COCCOc1nc(-c2ccc(Cl)nc2)nc2c1CN(C(=O)c1ncn3ccccc13)CC2,"cell-free assay, competition with immobilised ligand",0.1 µM,100%
CC1CCCN1c1nccc(-c2cnn3ncccc23)n1 (stereo not shown),binding,1 µM,100%
Cc1nc(N2CC[C@@H](O)C2)ncc1-c1cc(C(F)(F)F)cc2[nH]ncc12,"binding, competition with immobilised ligand",1 µM,75%
